Calls of active or inactive are those of the source. The rule behind the calls is not given here.
Tests used:
Plasmodium falciparum [1] = assay: Antimalarial activity as reduced parasitaemia after 72 hrs against chloroquine-sensitive Plasmodium falciparum FCR3 in human erythrocytes by Diff-Quick stain; type: functional, organism-based; conditions: FCR3, 72 h
Method in brief: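 FCR-3 grown in type A human RBCs (5% hematocrit stock culture) in RPMI 1640 with HEPES, NaHCO3, gentamicin and 10% heat-inactivated type A human serum. Assay: 0.3% parasitemia, 3% final hematocrit, DMSO compound dilutions; 72 h, 37 °C, 5% CO2/5% O2/90% N2. Parasitemia read from Diff-Quik thin films. Duplicate wells, mean of three experiments; IC50 taken from the growth-inhibition curve.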

FM3A = assay: Cytotoxicity against mouse FM3A cells assessed as inhibition of increase in cell density after 48 hrs; type: cell-based
Method in brief: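 Mouse mammary tumor FM3A (subclone F28-7) cells kept in suspension in ES medium with 2% heat-inactivated FBS, seeded at 5 × 10⁴ cells/mL, compounds added in DMSO. 48 h, 37 °C, 5% CO2; cells counted microscopically. Duplicate wells, mean of three experiments; IC50 is the concentration giving 50% inhibition of cell-density increase versus control.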

Plasmodium falciparum [2] = assay: Antimalarial activity as synchronized ring-stage of chloroquine-sensitive Plasmodium falciparum FCR3 infected human erythrocytes at 5 uL by Diff-Quick stain; type: functional, organism-based
Method in brief: (§1)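 Cultures synchronized twice with 5% D-sorbitol 40 h apart (>80% rings); stage checked microscopically before dosing. Compound added at ring, middle trophozoite, late trophozoite or schizont stage; 5% erythrocytes, about 1.0% parasitemia, compound in 0.1% DMSO at 100 times the IC50. 48 h, 37 °C; medium and compound renewed at 24 h. Infection ratio counted per at least 2000 erythrocytes in Diff-Quik films every 6 h; duplicate, versus compound-free control.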

Plasmodium falciparum [3] = assay: Antimalarial activity as synchronized middle trophozoites of chloroquine-sensitive Plasmodium falciparum FCR3 in human erythrocytes at 5 uL by Diff-Quick stain; type: functional, organism-based; method in brief: as §1
Plasmodium falciparum [4] = assay: Antimalarial activity as synchronized late trophozoites of chloroquine-sensitive Plasmodium falciparum FCR3 in human erythrocytes at 5 uL by Diff-Quick stain; type: functional, organism-based; method in brief: as §1
Plasmodium falciparum [5] = assay: Antimalarial activity as synchronized schizonts of chloroquine-sensitive Plasmodium falciparum FCR3 in human erythrocytes at 5 uL by Diff-Quick stain; type: functional, organism-based; method in brief: as §1

SMILES	EC50 (Plasmodium falciparum [1]) [nM]	EC50 (FM3A) [nM]	Activity (Plasmodium falciparum [2])	Activity (Plasmodium falciparum [3])	Activity (Plasmodium falciparum [4])	Activity (Plasmodium falciparum [5])
N#Cc1ccc(NC(=O)c2cc[n+](CCCCCCCCCC[n+]3ccc(C(=O)Nc4ccc(C#N)cc4)cc3)cc2)cc1	35	42400				
Cc1ccc(NC(=O)c2cc[n+](CCCCCCCCCC[n+]3ccc(C(=O)Nc4ccc(C)cc4)cc3)cc2)cc1	39	25600				
O=C(Nc1ccc(I)cc1)c1cc[n+](CCCCCCCCCC[n+]2ccc(C(=O)Nc3ccc(I)cc3)cc2)cc1	12	1420				
O=C(Nc1ccc(C(F)(F)F)cc1)c1cc[n+](CCCCCCCCCC[n+]2ccc(C(=O)Nc3ccc(C(F)(F)F)cc3)cc2)cc1	33	5180				
O=C(Nc1ccc(Br)cc1)c1cc[n+](CCCCCCCCCC[n+]2ccc(C(=O)Nc3ccc(Br)cc3)cc2)cc1	15	1390				
O=C(Nc1ccc(Cl)cc1)c1cc[n+](CCCCCCCCCC[n+]2ccc(C(=O)Nc3ccc(Cl)cc3)cc2)cc1	8	1890				
O=C(Nc1ccc(F)cc1)c1cc[n+](CCCCCCCCCC[n+]2ccc(C(=O)Nc3ccc(F)cc3)cc2)cc1	21	27800				
O=C(Nc1ccc([N+](=O)[O-])cc1)c1cc[n+](CCCCCCCCCC[n+]2ccc(C(=O)Nc3ccc([N+](=O)[O-])cc3)cc2)cc1	74	5990				
CCCCNC(=O)c1cc[n+](CCCCCCCCCCCC[n+]2ccc(C(=O)NCCCC)cc2)cc1	100	52900				
O=C(Nc1ccccc1)c1cc[n+](CCCCCCCCCC[n+]2ccc(C(=O)Nc3ccccc3)cc2)cc1	29	42800	inactive	inactive	inactive	Active
CCCCCCNC(=O)c1cc[n+](CCCCCCCCCC[n+]2ccc(C(=O)NCCCCCC)cc2)cc1	5	10500	inactive	inactive	inactive	Active

— ChEMBL document CHEMBL1150391, “Pyridinium cationic-dimer antimalarials, unlike chloroquine, act selectively between the schizont stage and the ring stage of Plasmodium falciparum” (Bioorg Med Chem, 2008)
